Measured values gathered from unrelated publications.
Lines come from different studies, so protocols differ.
Target: Hormonally up-regulated neu tumor-associated kinase (HUNK, Homo sapiens, UniProt P57058)
One construct used (P57058 1-714): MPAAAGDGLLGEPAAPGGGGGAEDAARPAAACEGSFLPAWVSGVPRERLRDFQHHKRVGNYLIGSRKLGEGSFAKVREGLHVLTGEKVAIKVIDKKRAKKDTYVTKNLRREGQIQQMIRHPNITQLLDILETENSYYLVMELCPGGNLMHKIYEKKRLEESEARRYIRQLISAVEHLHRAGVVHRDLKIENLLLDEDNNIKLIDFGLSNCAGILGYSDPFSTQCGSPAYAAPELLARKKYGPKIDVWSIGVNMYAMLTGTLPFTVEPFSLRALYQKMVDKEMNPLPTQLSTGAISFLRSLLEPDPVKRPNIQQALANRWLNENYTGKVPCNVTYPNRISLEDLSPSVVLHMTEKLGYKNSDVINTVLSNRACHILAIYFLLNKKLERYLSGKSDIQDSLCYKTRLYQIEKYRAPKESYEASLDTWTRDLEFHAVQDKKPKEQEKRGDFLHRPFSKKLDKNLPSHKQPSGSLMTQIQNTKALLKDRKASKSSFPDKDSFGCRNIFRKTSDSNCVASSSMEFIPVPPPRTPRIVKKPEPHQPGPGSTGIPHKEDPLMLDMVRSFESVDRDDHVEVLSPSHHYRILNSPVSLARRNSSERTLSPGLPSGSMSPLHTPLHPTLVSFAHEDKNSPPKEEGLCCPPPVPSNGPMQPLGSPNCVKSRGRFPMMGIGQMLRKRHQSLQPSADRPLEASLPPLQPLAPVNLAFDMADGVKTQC

O=C(Nc1c[nH]nc1C(=O)NC1CCNCC1)c1cc(F)cc(F)c1  remaining binding (binding, competition with immobilised ligand; 1 µM): 100%
COc1cnc(Nc2cccc(S(N)(=O)=O)c2)nc1N1CCN(c2ccccc2)C(=O)C1  remaining binding (binding, competition with immobilised ligand; 1 µM): 100%
N[C@@H]1CCN(c2nccc(-c3cnn4ncccc34)n2)C1  remaining binding (binding; 1 µM): 100%
CNC(=O)Nc1ccc2c(c1)CC[C@@]21OC(=O)N(CC(=O)N(Cc2ccc(F)cc2)[C@@H](C)C(F)(F)F)C1=O  remaining binding (cell-free assay, competition with immobilised ligand; 1 µM): 100%
Cc1cnc(Nc2ccc(C(=O)N3CCC(N4CCCC4)CC3)cc2)nc1-c1cc2ccccc2s1  remaining binding (binding, competition with immobilised ligand; 1 µM): 100%
COc1ncc2cc3ccccc3nc2c1C#N  remaining binding (cell-free assay, competition with immobilised ligand; 5 µM): 100%
O=C(O)c1cc(-c2ccc(C3CCNCC3)cc2)c2ccc(-c3ccc(C(F)(F)F)cc3)cc2c1  remaining binding (cell-free assay, competition with immobilised ligand; 1 µM): 100%
O=C(c1ccc(Nc2ncc(Cl)c(-c3ccc(Cl)s3)n2)cc1)N1CCC(N2CCCC2)CC1  remaining binding (binding, competition with immobilised ligand; 1 µM): 100%
F[C@@H]1CCN(c2nccc(-c3cnn4ncccc34)n2)C1  remaining binding (binding; 1 µM): 0%
Cc1cc(C)c(-n2ccn3nc(-c4cccnc4)cc23)cc1NC(=O)c1cc(C#N)cc(S(F)(F)(F)(F)F)c1  remaining binding (cell-free assay, competition with immobilised ligand; 0.1 µM): 83%
C=CC(=O)N1CCC(C(=O)NCC(=O)N2CCN(c3nc(-c4cnc(N)nc4C(F)F)nc(N4CCOCC4)n3)CC2)CC1  remaining binding (binding, competition with immobilised ligand; 1 µM): 79%
FC(F)(F)Oc1cccc(-c2cnc3ccc(-c4ccncc4)nn23)c1  remaining binding (cell-free assay, competition with immobilised ligand; 5 µM): 96%
CN(C)c1ncc(F)c(-c2cnn3ncccc23)n1  remaining binding (binding; 1 µM): 100%
CCCOc1ccc([C@@H]2[C@@H](C(=O)O)[C@H](c3ccc4c(c3)OCO4)CN2CC(=O)Nc2c(CC)cccc2CC)cc1  remaining binding (cell-free assay, competition with immobilised ligand; 1 µM): 70%
CN(C)c1nccc(-c2cnn3ncccc23)n1  remaining binding (binding; 1 µM): 100%
NS(=O)(=O)c1cc(NC(=O)Cc2ccccc2)ccc1Oc1cccc(Cl)c1  remaining binding (cell-free assay, competition with immobilised ligand; 1 µM): 84%
C[C@H]1CCN(c2nccc(-c3cnn4ncccc34)n2)C1  remaining binding (binding; 1 µM): 100%
CNC(=O)[C@@H]1CC[C@@H](n2c(-c3ccc4cnccc4c3)nc3ccc(C(=O)NCc4cccc(C(N)=O)c4)cc32)C1  remaining binding (binding, competition with immobilised ligand; 1 µM): 100%
c1cnn2ncc(-c3ccnc(N4CCC45COC5)n3)c2c1  remaining binding (binding; 1 µM): 92%
O=C(c1ccc(Nc2ncc(Cl)c(-c3cc4ccccc4s3)n2)cc1)N1CCC(N2CCCC2)CC1  remaining binding (binding, competition with immobilised ligand; 1 µM): 100%
CN(CCCC(F)(F)F)c1nccc(-c2cnn3ncccc23)n1  remaining binding (binding; 1 µM): 80%
CSc1cccnc1N1CCN(Cc2nc3ccccc3[nH]2)CC1  remaining binding (cell-free assay, competition with immobilised ligand; 1 µM): 100%
